system: Pseudomonas; assay: Minimum inhibitory concentration against Pseudomonas species.; format: functional
In short: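 MIC in µg/mL, determined by the 2-fold serial agar dilution method. These readings were excluded from the geometric-mean MIC used for the QSAR analysis.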

Compound	MIC [µg/mL]
CCOP(=O)(OCC)C1=C(C(=O)O)N2C(=O)[C@@H](NC(=O)/C(=N\OC)c3csc(N)n3)CN2C1	> 128
CO/N=C(\C(=O)N[C@H]1CN2CC(P(=O)(OC)OC)=C(C(=O)O)N2C1=O)c1csc(N)n1	> 128
CCOC(=O)C1=C(C(=O)O)N2C(=O)[C@@H](NC(=O)/C(=N\OC)c3csc(N)n3)CN2C1	> 128
CCC(=O)C1=C(C(=O)O)N2C(=O)[C@@H](NC(=O)/C(=N\OC)c3csc(N)n3)CN2C1	> 128
CCCOC(=O)C1=C(C(=O)O)N2C(=O)[C@@H](NC(=O)/C(=N\OC)c3csc(N)n3)CN2C1	> 128
CO/N=C(\C(=O)N[C@H]1CN2CC(S(=O)(=O)c3c(C)noc3C)=C(C(=O)O)N2C1=O)c1csc(N)n1	> 128
CNC(=O)C1=C(C(=O)O)N2C(=O)[C@@H](NC(=O)/C(=N\OC)c3csc(N)n3)CN2C1	> 128
CO/N=C(\C(=O)N[C@H]1CN2CC(Sc3nnc(C)s3)=C(C(=O)O)N2C1=O)c1csc(N)n1	> 128
C=CCO/N=C/C1=C(C(=O)O)N2C(=O)[C@@H](NC(=O)/C(=N\OC)c3csc(N)n3)CN2C1	> 128
CO/N=C(\C(=O)N[C@H]1CN2CC(/C=N/OC)=C(C(=O)O)N2C1=O)c1csc(N)n1	> 128
CO/N=C(\C(=O)N[C@H]1CN2CC(C(=O)C(F)(F)F)=C(C(=O)O)N2C1=O)c1csc(N)n1	> 128
CO/N=C(\C(=O)N[C@H]1CN2CC(c3ccncc3)=C(C(=O)O)N2C1=O)c1csc(N)n1	> 128
CO/N=C(\C(=O)N[C@H]1CN2CC(C(=O)OC)=C(C(=O)O)N2C1=O)c1csc(N)n1	> 128
C=CC1=C(C(=O)O)N2C(=O)[C@@H](NC(=O)/C(=N\OC)c3csc(N)n3)CN2C1	> 128
CO/N=C(\C(=O)N[C@H]1CN2CC(/C=N/OCCc3ccccc3)=C(C(=O)O)N2C1=O)c1csc(N)n1	> 128
CO/N=C(\C(=O)N[C@H]1CN2CC(COC(C)=O)=C(C(=O)O)N2C1=O)c1csc(N)n1	> 128

The remaining lines, values ahead:

MIC [µg/mL]	Compound
> 128	CO/N=C(\C(=O)NC1CN2CC(S(C)(=O)=O)=C(C(=O)O)N2C1=O)c1csc(N)n1 (stereo unspecified)
> 128	CO/N=C(\C(=O)N[C@H]1CN2CC(C#N)=C(C(=O)O)N2C1=O)c1csc(N)n1
> 128	CO/N=C(\C(=O)N[C@H]1CN2CC(C(=O)OCc3ccccc3)=C(C(=O)O)N2C1=O)c1csc(N)n1
> 128	CO/N=C(\C(=O)N[C@H]1CN2CC(S(=O)(=O)c3ccccc3)=C(C(=O)O)N2C1=O)c1csc(N)n1
> 128	CO/N=C(\C(=O)N[C@H]1CN2CC(NC(=O)OC)=C(C(=O)O)N2C1=O)c1csc(N)n1
> 128	CO/N=C(\C(=O)N[C@H]1CN2CC(S(=O)(=O)N(C)C)=C(C(=O)O)N2C1=O)c1csc(N)n1
> 128	CO/N=C(\C(=O)N[C@H]1CN2CC(C(=O)c3ccccc3)=C(C(=O)O)N2C1=O)c1csc(N)n1
> 128	CO/N=C(\C(=O)N[C@H]1CN2CC(C(C)=O)=C(C(=O)O)N2C1=O)c1csc(N)n1
> 128	CO/N=C(\C(=O)N[C@H]1CN2CC=C(C(=O)O)N2C1=O)c1csc(N)n1
> 128	CO/N=C(\C(=O)N[C@H]1CN2CC(c3cccs3)=C(C(=O)O)N2C1=O)c1csc(N)n1
> 128	CO/N=C(\C(=O)N[C@H]1CN2CC(C(=O)CF)=C(C(=O)O)N2C1=O)c1csc(N)n1
> 128	CO/N=C(\C(=O)N[C@H]1CN2CC(SC)=C(C(=O)O)N2C1=O)c1csc(N)n1
> 128	CO/N=C(\C(=O)N[C@H]1CN2CC(C(=O)O)=C(C(=O)O)N2C1=O)c1csc(N)n1
> 128	CO/N=C(\C(=O)N[C@H]1CN2CC(C(F)(F)F)=C(C(=O)O)N2C1=O)c1csc(N)n1
> 128	CO/N=C(\C(=O)N[C@H]1CN2CC(Sc3nnnn3C)=C(C(=O)O)N2C1=O)c1csc(N)n1
> 128	CO/N=C(\C(=O)N[C@H]1CN2CC(C(=O)Nc3ccccc3)=C(C(=O)O)N2C1=O)c1csc(N)n1
> 128	CO/N=C(\C(=O)N[C@H]1CN2CC(S(=O)(=O)CCNC(C)=O)=C(C(=O)O)N2C1=O)c1csc(N)n1
> 128	CO/N=C(\C(=O)N[C@H]1CN2CC(c3ccccn3)=C(C(=O)O)N2C1=O)c1csc(N)n1
> 128	CCS(=O)(=O)C1=C(C(=O)O)N2C(=O)[C@@H](NC(=O)/C(=N\OC)c3csc(N)n3)CN2C1
> 128	CO/N=C(\C(=O)N[C@H]1CN2CC(c3ccccc3)=C(C(=O)O)N2C1=O)c1csc(N)n1

Source: ChEMBL document CHEMBL1126691, “Application of the hypersurface iterative projection method to bicyclic pyrazolidinone antibacterial agents” (1993)
